≈ marks a conversion by molar mass, not a printed value.
What was measured:
[1] = system: Aspergillus niger; assay: Antifungal activity against Aspergillus niger ATCC 6275 after 72 hrs by serial sub-cultivation method; type: functional; conditions: ATCC 6275, 72 h
Summary of the method: (§1)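 MFC was found by serial sub-cultivation of 2 µl into plates holding 100 µl broth per well, then incubation 72 h at 28 °C. MFC is the lowest concentration with no visible growth, taken as 99.5% killing of the original inoculum. Spore inocula came from malt agar cultures washed with 0.85% saline and 0.1% Tween 80.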

[2] = system: Aspergillus versicolor; assay: Antifungal activity against Aspergillus versicolor ATCC 11730 after 72 hrs by serial sub-cultivation method; type: functional; conditions: ATCC 11730, 72 h; summary of the method: as §1
[3] = system: Talaromyces funiculosus; assay: Antifungal activity against Penicillium funiculosum ATCC 36839 after 72 hrs by serial sub-cultivation method; type: functional; conditions: ATCC 36839, 72 h; summary of the method: as §1
[4] = system: Fulvia fulva; assay: Antifungal activity against Fulvia fulva TK 5318 after 72 hrs by serial sub-cultivation method; type: functional; conditions: TK 5318, 72 h; summary of the method: as §1
[5] = system: Fulvia fulva; assay: Antifungal activity against Fulvia fulva TK 5318 after 72 hrs by serial dilution method; type: functional; conditions: TK 5318, 72 h
Summary of the method: (§2)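 Fungi were kept on malt agar at 4 °C and sub-cultured monthly. Spores were washed off the agar with sterile 0.85% saline containing 0.1% Tween 80 (v/v). Modified microdilution in 96-well plates. MIC is the lowest concentration with no visible growth under the binocular microscope. Inoculum checked on malt agar for contamination and validity.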

[6] = system: Aspergillus flavus; assay: Antifungal activity against Aspergillus flavus ATCC 9643 after 72 hrs by serial dilution method; type: functional; conditions: ATCC 9643, 72 h; summary of the method: as §2
[7] = system: Aspergillus fumigatus; assay: Antifungal activity against Aspergillus fumigatus plant isolate after 72 hrs by serial dilution method
[8] = system: Aspergillus versicolor; assay: Antifungal activity against Aspergillus versicolor ATCC 11730 after 72 hrs by serial dilution method; type: functional; conditions: ATCC 11730, 72 h; summary of the method: as §2
[9] = system: Talaromyces funiculosus; assay: Antifungal activity against Penicillium funiculosum ATCC 36839 after 72 hrs by serial dilution method; type: functional; conditions: ATCC 36839, 72 h; summary of the method: as §2
[10] = system: Aspergillus niger; assay: Antifungal activity against Aspergillus niger ATCC 6275 after 72 hrs by serial dilution method; type: functional; conditions: ATCC 6275, 72 h; summary of the method: as §2
[11] = system: Penicillium ochrochloron; assay: Antifungal activity against Penicillium ochrochloron ATCC 9112 after 72 hrs by serial sub-cultivation method; type: functional; conditions: ATCC 9112, 72 h; summary of the method: as §1
[12] = system: Trichoderma viride; assay: Antifungal activity against Trichoderma viride IAM 5061 after 72 hrs by serial sub-cultivation method; type: functional; conditions: IAM 5061, 72 h; summary of the method: as §1
[13] = system: Aspergillus flavus; assay: Antifungal activity against Aspergillus flavus ATCC 9643 after 72 hrs by serial sub-cultivation method; type: functional; conditions: ATCC 9643, 72 h; summary of the method: as §1
[14] = system: Aspergillus fumigatus; assay: Antifungal activity against Aspergillus fumigatus plant isolate after 72 hrs by serial sub-cultivation method
[15] = system: Penicillium ochrochloron; assay: Antifungal activity against Penicillium ochrochloron ATCC 9112 after 72 hrs by serial dilution method; type: functional; conditions: ATCC 9112, 72 h; summary of the method: as §2
[16] = system: Trichoderma viride; assay: Antifungal activity against Trichoderma viride IAM 5061 after 72 hrs by serial dilution method; type: functional; conditions: IAM 5061, 72 h; summary of the method: as §2
[17] = system: Staphylococcus aureus; assay: Antibacterial activity against Staphylococcus aureus ATCC 6538 after 24 hrs; type: functional; conditions: ATCC 6538, 24 h
Summary of the method: (§3)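 Broth microdilution MIC in 96-well plates. Compounds in LB broth with bacterial inoculum of 1.0 × 10^4 cfu per well, from suspensions adjusted with sterile saline to 1.0 × 10⁵ CFU/ml. Incubated 24 h at […] as printed. MIC taken as the lowest concentration with no visible growth under the binocular microscope. OD at 655 nm also read against blank. Streptomycin and ampicillin as positive controls. Duplicate, repeated three times.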

[18] = system: Micrococcus flavus; assay: Antibacterial activity against Micrococcus flavus ATCC 10240 after 72 hrs by serial sub-cultivation method; type: functional; conditions: ATCC 10240, 72 h
Summary of the method: (§4)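 MBC was found by serial sub-cultivation of 2 µl from the MIC wells into plates holding 100 µl broth per well, then incubation for 72 h. MBC is the lowest concentration with no visible growth, i.e. 99.5% killing of the original inoculum. Bacterial inoculum was 1.0 × 10^4 cfu per well in LB broth. Duplicate, repeated three times.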

[19] = system: Escherichia coli; assay: Antibacterial activity against Escherichia coli ATCC 35210 after 24 hrs; type: functional; conditions: ATCC 35210, 24 h; summary of the method: as §3
[20] = system: Listeria monocytogenes; assay: Antibacterial activity against Listeria monocytogenes NCTC 7973 after 24 hrs; type: functional; conditions: NCTC 7973, 24 h; summary of the method: as §3
[21] = system: Proteus mirabilis; assay: Antibacterial activity against Proteus mirabilis after 24 hrs; type: functional; summary of the method: as §3
[22] = system: Listeria monocytogenes; assay: Antibacterial activity against Listeria monocytogenes NCTC 7973 after 72 hrs by serial sub-cultivation method; type: functional; conditions: NCTC 7973, 72 h; summary of the method: as §4
[23] = system: Proteus mirabilis; assay: Antibacterial activity against Proteus mirabilis after 72 hrs by serial sub-cultivation method; type: functional; summary of the method: as §4
[24] = system: Staphylococcus aureus; assay: Antibacterial activity against Staphylococcus aureus ATCC 6538 after 72 hrs by serial sub-cultivation method; type: functional; conditions: ATCC 6538, 72 h; summary of the method: as §4
[25] = system: Micrococcus flavus; assay: Antibacterial activity against Micrococcus flavus ATCC 10240 after 24 hrs; type: functional; conditions: ATCC 10240, 24 h; summary of the method: as §3
[26] = system: Bacillus cereus; assay: Antibacterial activity against Bacillus cereus clinical isolate after 24 hrs; type: functional; summary of the method: as §3
[27] = system: Bacillus cereus; assay: Antibacterial activity against Bacillus cereus clinical isolate after 72 hrs by serial sub-cultivation method; type: functional; summary of the method: as §4
[28] = system: Pseudomonas aeruginosa; assay: Antibacterial activity against Pseudomonas aeruginosa ATCC 27853 after 72 hrs by serial sub-cultivation method; type: functional; conditions: ATCC 27853, 72 h; summary of the method: as §4
[29] = system: Escherichia coli; assay: Antibacterial activity against Escherichia coli ATCC 35210 after 72 hrs by serial sub-cultivation method; type: functional; conditions: ATCC 35210, 72 h; summary of the method: as §4
[30] = system: Salmonella typhimurium; assay: Antibacterial activity against Salmonella Typhimurium ATCC 13311 after 72 hrs by serial sub-cultivation method; type: functional, Salmonella enterica subsp. enterica serovar Typhimurium; conditions: Salmonella enterica, ATCC 13311, 72 h; summary of the method: as §4
[31] = system: Salmonella typhimurium; assay: Antibacterial activity against Salmonella Typhimurium ATCC 13311 after 24 hrs; type: functional, Salmonella enterica subsp. enterica serovar Typhimurium; conditions: Salmonella enterica, ATCC 13311, 24 h; summary of the method: as §3
[32] = system: Pseudomonas aeruginosa; assay: Antibacterial activity against Pseudomonas aeruginosa ATCC 27853 after 24 hrs; type: functional; conditions: ATCC 27853, 24 h; summary of the method: as §3

| Structure (SMILES) | MFC [1] [µM] | MFC [2] [µM] | MFC [3] [µM] | MFC [4] [µM] | MIC [5] [µM] | MIC [6] [µM] | MIC [7] [µM] | MIC [8] [µM] | MIC [9] [µM] | MIC [10] [µM] | MFC [11] [µM] | MFC [12] [µM] | MFC [13] [µM] | MFC [14] [µM] | MIC [15] [µM] | MIC [16] [µM] | MIC [17] [µM] | MBC [18] [µM] | MIC [19] [µM] | MIC [20] [µM] | also measured |
| --- | --- | --- | --- | --- | --- | --- | --- | --- | --- | --- | --- | --- | --- | --- | --- | --- | --- | --- | --- | --- | --- |
| CC(=O)N1CCN(c2ccc(OCC3COC(Cn4ccnc4)(c4ccc(Cl)cc4Cl)O3)cc2)CC1 (centres undefined) [KETOCONAZOLE] | 950 (≈ 505 µg/mL) | 950 (≈ 505 µg/mL) | 950 (≈ 505 µg/mL) | 950 (≈ 505 µg/mL) | 380 (≈ 202 µg/mL) | 2850 (≈ 1510 µg/mL) | 380 (≈ 202 µg/mL) | 380 (≈ 202 µg/mL) | 380 (≈ 202 µg/mL) | 380 (≈ 202 µg/mL) | 3800 (≈ 2020 µg/mL) | 5700 (≈ 3030 µg/mL) | 3800 (≈ 2020 µg/mL) | 950 (≈ 505 µg/mL) | 3800 (≈ 2020 µg/mL) | 4750 (≈ 2520 µg/mL) |  |  |  |  |  |
| CC1(C)S[C@@H]2[C@H](NC(=O)[C@H](N)c3ccccc3)C(=O)N2[C@H]1C(=O)O [AMPICILLIN] |  |  |  |  |  |  |  |  |  |  |  |  |  |  |  |  | 248 (≈ 86.7 µg/mL) | 372 (≈ 130 µg/mL) | 372 (≈ 130 µg/mL) | 372 (≈ 130 µg/mL) | MIC [21]: 372 µM (≈ 130 µg/mL); MBC [22]: 744 µM (≈ 260 µg/mL); MBC [23]: 492 µM (≈ 172 µg/mL); MBC [24]: 372 µM (≈ 130 µg/mL); MIC [25]: 248 µM (≈ 86.7 µg/mL); MIC [26]: 248 µM (≈ 86.7 µg/mL); MBC [27]: 372 µM (≈ 130 µg/mL); MBC [28]: 1240 µM (≈ 433 µg/mL); MBC [29]: 492 µM (≈ 172 µg/mL); MBC [30]: 492 µM (≈ 172 µg/mL); MIC [31]: 248 µM (≈ 86.7 µg/mL); MIC [32]: 744 µM (≈ 260 µg/mL) |
| CN[C@@H]1[C@H](O[C@H]2[C@H](O[C@H]3[C@H](O)[C@@H](O)[C@H](N=C(N)N)[C@@H](O)[C@@H]3N=C(N)N)O[C@@H](C)[C@]2(O)C=O)O[C@@H](CO)[C@H](O)[C@H]1O [STREPTOMYCIN] |  |  |  |  |  |  |  |  |  |  |  |  |  |  |  |  | 172 (≈ 100 µg/mL) | 172 (≈ 100 µg/mL) | 172 (≈ 100 µg/mL) | 258 (≈ 150 µg/mL) | MIC [21]: 172 µM (≈ 100 µg/mL); MBC [22]: 516 µM (≈ 300 µg/mL); MBC [23]: 344 µM (≈ 200 µg/mL); MBC [24]: 344 µM (≈ 200 µg/mL); MIC [25]: 86 µM (≈ 50 µg/mL); MIC [26]: 43 µM (≈ 25 µg/mL); MBC [27]: 86 µM (≈ 50 µg/mL); MBC [28]: 344 µM (≈ 200 µg/mL); MBC [29]: 344 µM (≈ 200 µg/mL); MBC [30]: 344 µM (≈ 200 µg/mL); MIC [31]: 172 µM (≈ 100 µg/mL); MIC [32]: 172 µM (≈ 100 µg/mL) |
| c1ccc(-c2ccc(C(c3ccccc3)n3ccnc3)cc2)cc1 (centres undefined) [BIFONAZOLE] | 640 (≈ 199 µg/mL) | 640 (≈ 199 µg/mL) | 800 (≈ 248 µg/mL) | 640 (≈ 199 µg/mL) | 320 (≈ 99.3 µg/mL) | 480 (≈ 149 µg/mL) | 480 (≈ 149 µg/mL) | 320 (≈ 99.3 µg/mL) | 640 (≈ 199 µg/mL) | 480 (≈ 149 µg/mL) | 640 (≈ 199 µg/mL) | 800 (≈ 248 µg/mL) | 640 (≈ 199 µg/mL) | 640 (≈ 199 µg/mL) | 480 (≈ 149 µg/mL) | 640 (≈ 199 µg/mL) |  |  |  |  |  |

Reference: ChEMBL document CHEMBL1157665, “Novel 4-thiazolidinone derivatives as potential antifungal and antibacterial drugs” (2010)
